FLuc stim CS = affects firefly luciferase, flagging false hits in luciferase stimulation screens; 200,000 tested, under 10 active; ATPlite luciferase biochemical, luminescence, 10 min; 0 = ATP-free wells, 1 = DMSO control; P08659; activation factor at 10 µM; AID 1027;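 active means luciferase activation factor, scaled between plate controls, of at least 2 with compound at 10 µM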
Target sequence (P08659 whole entry, looked up): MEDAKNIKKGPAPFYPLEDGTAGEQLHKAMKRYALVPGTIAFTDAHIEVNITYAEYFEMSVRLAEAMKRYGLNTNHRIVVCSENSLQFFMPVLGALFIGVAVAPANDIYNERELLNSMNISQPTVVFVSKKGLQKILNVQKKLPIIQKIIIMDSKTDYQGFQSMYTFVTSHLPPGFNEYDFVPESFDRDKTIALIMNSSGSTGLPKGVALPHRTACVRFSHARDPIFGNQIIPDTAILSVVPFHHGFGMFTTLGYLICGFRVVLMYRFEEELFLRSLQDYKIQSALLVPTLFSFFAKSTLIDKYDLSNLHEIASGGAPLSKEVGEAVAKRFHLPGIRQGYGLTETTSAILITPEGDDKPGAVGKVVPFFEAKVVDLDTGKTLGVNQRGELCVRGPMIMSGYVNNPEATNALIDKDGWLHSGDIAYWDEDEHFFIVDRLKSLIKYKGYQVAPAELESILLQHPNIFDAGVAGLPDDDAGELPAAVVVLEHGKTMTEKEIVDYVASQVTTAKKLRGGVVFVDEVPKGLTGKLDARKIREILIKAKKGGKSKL
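Assay system – cell-free luciferase reagent · Medium – PBS-based ATP solution · Dosing – test compounds dosed from 2 mM stocks in 100% DMSO · Timing – 10 min, room temperature · Technique – light output (luminescence) · Measure – luminescence gain marking luciferase activators · Controls – No-ATP low control, compound-free enzyme-plus-ATP high control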
PPC-1+TRAIL kill = kills PPC-1 cancer cells in the presence of TRAIL; cell killing (% activity), % at 4 µM or 5 µM; PPC-1 cells + TRAIL, ATPLite viability luminescence; 0.41% of 220,000 active;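 active means cell killing above 50% in the first pass at 4 µM, then a duplicate retest at 5 µM averaging 50% or more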
TRAIL sens C8 = sensitizes caspase-8 expressing cells to TRAIL | NB7+C8 cells + TRAIL, ATPlite viability luminescence | inhibition (viability loss, TRAIL sensitization), % at 10 µM | 1% of 360,000 active | AID 624354;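 active means compounds causing at least 50% loss of cell viability in the single-dose screen, relative to plate controls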
FLuc inh counter = counter-screen for luciferase assay inhibitors: firefly luciferase inhibition; ATPLite firefly luciferase biochemical luminescence, 10 min; inhibition, % at 10 µM; 1.5% of 200,000 active; P08659;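 active means inhibition above about 50% when tested at 10 µM, limit read from the data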
PPC1 cytotox = kills PPC-1 cells; shares compounds with PPC-1+TRAIL kill; PPC-1 viability, ATPlite luminescence, overnight; cytotoxicity, % at 5 µM; 50% of 1,200 active; AID 1447;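 active means reconfirmed compounds whose average cytotoxicity reaches 50% or more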
Of the large screens only hits and unclear results are named; the others gave an inactive call (follow-up assays come after a bar, where shown). The list is not random: actives were taken first. Their share in the collection is about 1.6%.

CC(C)c1ccc(-c2nc3ccccc3s2)cc1	PPC-1+TRAIL kill 91, TRAIL sens C8 93 (no result: FLuc stim CS, FLuc inh counter) | PPC1 cytotox 92
O=C1CC(c2ccc3c(c2)OCO3)c2cc3c(cc2N1)OCCO3 (centres undefined)	none | PPC1 cytotox inactive
CCn1c(-c2ccc(N(C)C)cc2)nc2ccccc21	PPC-1+TRAIL kill 60, TRAIL sens C8 65, FLuc inh counter 85 | PPC1 cytotox 60
O=C(NC(=S)NC1C2CC3CC(C2)CC1C3)c1ccccc1 (centres undefined)	none (no result: FLuc stim CS, PPC-1+TRAIL kill, FLuc inh counter)
COc1ccc2nc(/N=C\N(C)C)sc2c1	none
O=C(NCC1CCCO1)C1CCCN(S(=O)(=O)c2cc(Cl)ccc2Cl)C1 (centres undefined)	none (no result: FLuc stim CS, PPC-1+TRAIL kill, FLuc inh counter)
O=C(/C=C/c1ccc(Cl)cc1Cl)Nc1cccc(S(=O)(=O)NC2=NCCC2)c1	PPC-1+TRAIL kill 87, TRAIL sens C8 91, FLuc inh counter 96 | PPC1 cytotox 88
CC(Sc1ccc(S(=O)(=O)N2CCN(C)CC2)cn1)C(=O)NC1(C#N)CCCCC1 (centres undefined)	none (no result: FLuc stim CS, PPC-1+TRAIL kill, FLuc inh counter)
N/C(=N\OC(=O)c1ccccc1)c1ccccn1	FLuc inh counter 96 | PPC1 cytotox 52
CCn1c(-c2ccco2)nc2ccccc21	none | PPC1 cytotox inactive
COC(=O)[C@@]12C[C@@H](CC(=O)N3CCN(C(=O)c4ccco4)CC3)C(=O)N(CCc3ccc(OC)c(OC)c3)C1=CCC(C)(C)C2	none (no result: FLuc stim CS, PPC-1+TRAIL kill, FLuc inh counter)
CCOc1ccc(C(=O)Nc2ccccc2C(=O)O)cc1	PPC-1+TRAIL kill 62, TRAIL sens C8 75, FLuc inh counter 93 | PPC1 cytotox 62
CSc1cc(C)n(-c2ccccc2)c(=S)c1C(C)=O	none | PPC1 cytotox inactive
O=S(=O)(/N=C(/Nc1ccc(F)cc1F)c1ccccc1)c1ccc(Br)cc1	none (no result: TRAIL sens C8)
CCCCCCCn1c2c(c(=N)c3ccccc31)CCC2	TRAIL sens C8 60 | PPC1 cytotox inactive
O=C(CCNC(=O)c1ccco1)NC(Cc1c[nH]c2ccccc12)C(=O)O (centres undefined)	none (no result: FLuc stim CS, PPC-1+TRAIL kill, FLuc inh counter)
C=CCNCc1cccn1-c1sc2c(c1C#N)CCCC2	none | PPC1 cytotox inactive
Cc1ccc(C(C)C)cc1C(=O)CC1(O)C(=O)N(C)c2ccccc21 (centres undefined)	none | PPC1 cytotox inactive
Nc1ccc(-c2nc3ccc(N)cc3o2)cc1	TRAIL sens C8 68, FLuc inh counter 87 | PPC1 cytotox inactive
N/C(=N\OC(=O)C(c1ccccc1)c1ccccc1)c1ccccn1	none
CC1C(=O)Nc2ccccc2N1C(=O)c1ccc(F)cc1 (centres undefined)	none (no result: FLuc stim CS, PPC-1+TRAIL kill, FLuc inh counter)
Oc1cc(O)cc(-c2cc3ccc(O)cc3o2)c1	none (no result: FLuc stim CS, PPC-1+TRAIL kill, FLuc inh counter)
CCN(CC)c1ccc(N=Cc2cc(Br)ccc2O)cc1	none | PPC1 cytotox inactive
O=C(NCCNCCO)c1c(O)c2cccc3c2n(c1=O)CCC3	none | PPC1 cytotox inactive
CCc1ccc(Nc2nnc(SCC(=O)NC(=O)c3cccn3C)s2)cc1	none | PPC1 cytotox inactive
Fc1ccc(Cn2c(-c3cscn3)nc3ccccc32)c(Cl)c1	none | PPC1 cytotox inactive
COC(=O)[C@@]1(C(C)C)N=C(c2cc(OC)c(OC)c(OC)c2)[C@]2(O1)C(=O)N(C)c1ccccc12	none (no result: FLuc stim CS, PPC-1+TRAIL kill, FLuc inh counter)
Cc1c(C(=O)NC(=S)Nc2ccc(NC(=O)c3cccs3)cc2)oc2ccccc12	none (no result: FLuc stim CS, PPC-1+TRAIL kill, FLuc inh counter)
Clc1ccc(/C=N/Nc2ccccn2)cc1	none
CCn1nnc(NC(=O)c2ccc(Br)o2)n1	none (no result: FLuc stim CS, PPC-1+TRAIL kill, FLuc inh counter)
Cc1cc(N2CC(=O)N(CCc3ccccc3)C(=O)C2)n2ncnc2n1	none | PPC1 cytotox inactive
COc1ccc(Nc2nc(-c3cc4cccc(OC)c4oc3=O)cs2)cc1	none
COc1cccc(/C=C/C(=O)c2c(O)cc(C)oc2=O)c1O	none
Nc1nonc1-c1nc2ccccc2n1Cc1ccc(F)cc1Cl	none
CC(NCC(=O)NC(=O)NCCC1=CCCCC1)c1ccc(S(N)(=O)=O)cc1 (centres undefined)	none (no result: FLuc stim CS, PPC-1+TRAIL kill, FLuc inh counter)
CC1CCc2nc(NC(=O)c3ccco3)sc2C1 (centres undefined)	PPC-1+TRAIL kill 80, TRAIL sens C8 84, FLuc inh counter 93 | PPC1 cytotox 77
C/C(=N/NC(=O)c1cccs1)c1c(C)[nH]n(-c2nc3ccccc3s2)c1=O	PPC-1+TRAIL kill 77, TRAIL sens C8 89, FLuc inh counter 93 | PPC1 cytotox 75
COc1ccc(C(=O)O/N=C(\N)c2ccccc2)c(OC)c1	none | PPC1 cytotox inactive
COc1ccc(/C=C/C(=O)c2c(O)cc(C)oc2=O)c(OC)c1	PPC-1+TRAIL kill 87, TRAIL sens C8 89, FLuc inh counter 95 | PPC1 cytotox 86
C=CCC1NS(=O)(=O)O[C@H](CCCC)[C@@H]1O (some centres undefined)	none (no result: FLuc stim CS, PPC-1+TRAIL kill, FLuc inh counter)
CS(=O)(=O)c1ccc2nc(NC(=O)c3ccco3)sc2c1	TRAIL sens C8 57, FLuc inh counter 77 | PPC1 cytotox inactive
O=C(Nc1nc2cc3c(cc2s1)OCO3)c1ccco1	PPC-1+TRAIL kill 68, TRAIL sens C8 75 (no result: FLuc stim CS, FLuc inh counter) | PPC1 cytotox 72
CCn1cc(C(=O)NCC(OC)OC)c(=O)c2cc(S(=O)(=O)N3CCCC3)ccc21	none (no result: FLuc stim CS, PPC-1+TRAIL kill, FLuc inh counter)
COc1ccc(-c2nsc(C(=O)N(c3ccc(F)cc3)C(C(=O)NC3CCCC3)c3ccc(OC)cc3)c2N)cc1 (centres undefined)	none | PPC1 cytotox inactive
O=S(=O)(c1ccc(N2CCN(Cc3ccccc3)CC2)nc1)N1CCCC1	none (no result: FLuc stim CS, PPC-1+TRAIL kill, FLuc inh counter)
O=C1C=C(Nc2ccccc2O)c2ccccc2C1=O	none
CC(C)C(=O)COc1c2occc2cc2ccc(=O)oc12	none (no result: FLuc stim CS, PPC-1+TRAIL kill, FLuc inh counter)
COc1ccc(C2=Cc3ccccc3C(CC(=O)C3CC3)N2c2ccc(-c3cc(OC)c(OC)c(OC)c3)cc2)cc1 (centres undefined)	none (no result: FLuc stim CS, PPC-1+TRAIL kill, FLuc inh counter)
CCN(CC)c1ccc2cc(-c3nc4ccccc4[nH]3)c(=O)oc2c1	PPC-1+TRAIL kill 96, TRAIL sens C8 95, FLuc inh counter 96 | PPC1 cytotox 95
CSc1ncccc1C(=O)Nc1cc(Cl)ccc1N1CCOCC1	none (no result: FLuc stim CS, PPC-1+TRAIL kill, FLuc inh counter)
COc1cccc2c1C(=O)O/C2=C/c1ccc2c(c1)OCO2	TRAIL sens C8 63, FLuc inh counter 85 | PPC1 cytotox inactive
N/C(=N\OC(=O)c1ccc(Cl)cc1Cl)c1ccccc1	PPC-1+TRAIL kill 65, TRAIL sens C8 94, FLuc inh counter 95 | PPC1 cytotox 62
CC1(C(=O)N2Cc3ccccc3C2)CCN1C(=O)C1(c2ccccc2)CC1 (centres undefined)	none (no result: FLuc stim CS, PPC-1+TRAIL kill, FLuc inh counter)
CC(=O)NNc1cc(C)nc(N)n1	none (no result: FLuc stim CS, FLuc inh counter)
CCOC(=O)C1CCN(c2ncnc3c2oc2ccccc23)CC1	none
COc1ccc(S(=O)(=O)Nc2ccccn2)c(C)c1C	none | PPC1 cytotox inactive
COc1cc(/C=C/C(=O)c2ccc3c(c2)OCCO3)cc(Br)c1OCC(=O)N(C)C	none (no result: FLuc stim CS, PPC-1+TRAIL kill, FLuc inh counter)
O=C(O)c1cc(/C=C/c2ccc(N3CCOCC3)cc2)nc2ccccc12	PPC-1+TRAIL kill 90, TRAIL sens C8 87, FLuc inh counter 97 | PPC1 cytotox 91
O=C(Nc1ccc([N+](=O)[O-])cc1)C(=O)Nc1cccc(C(=O)O)c1	PPC-1+TRAIL kill 75, TRAIL sens C8 86 (no result: FLuc stim CS, FLuc inh counter) | PPC1 cytotox 70
Nc1cccc(O)c1	none (no result: FLuc stim CS, PPC-1+TRAIL kill, FLuc inh counter)
N/C(=N\OC(=O)c1cc(Cl)ccc1Cl)c1ccccn1	PPC-1+TRAIL kill 55, TRAIL sens C8 63, FLuc inh counter 75 | PPC1 cytotox 58

Bioassay records from PubChem.
